HIV Rev-RRE inh: HIV Rev-RRE protein-RNA interaction inhibition; Rev peptide-RRE RNA binding, FRET; inhibition, % at 8 µM; actives 0.79% (n = 97,000); AID 704;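 active means inhibition above the screen-wide mean plus 3 SD, cut at about 35% in these data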;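 further: 0% = median DMSO wells and 100% = median Neomycin B control wells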
Target sequence (P05866 whole entry, looked up): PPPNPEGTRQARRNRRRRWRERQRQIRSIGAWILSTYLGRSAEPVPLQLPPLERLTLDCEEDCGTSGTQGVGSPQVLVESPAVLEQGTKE
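Assay system: labelled RRE RNA duplex and labelled Rev peptide / Medium: HEPES pH 7.5 salt buffer with EDTA / Reagent: labelled Rev peptide / Schedule: 5 + 15 min at 25 °C / Signal: FRET, excitation 480 nm, emission 540 nm donor and 671 nm acceptor / Benchmarks: DMSO and neomycin B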
CYP2C9 act: activators of human CYP2C9; P11712; AID 1024; actives 1.4% (n = 96,000); activation factor at 5 µM; recombinant CYP2C9, luciferin-H conversion, luminescence; hits give high values; factor 1 = untreated enzyme, 0 = blocked;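 active means activation factor of 2 or more for CYP2C9 at a 5 µM dose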;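 further: 0 = sulfaphenazole-blocked wells and 1 = vehicle-only wells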
Target sequence (P11712 whole entry, looked up): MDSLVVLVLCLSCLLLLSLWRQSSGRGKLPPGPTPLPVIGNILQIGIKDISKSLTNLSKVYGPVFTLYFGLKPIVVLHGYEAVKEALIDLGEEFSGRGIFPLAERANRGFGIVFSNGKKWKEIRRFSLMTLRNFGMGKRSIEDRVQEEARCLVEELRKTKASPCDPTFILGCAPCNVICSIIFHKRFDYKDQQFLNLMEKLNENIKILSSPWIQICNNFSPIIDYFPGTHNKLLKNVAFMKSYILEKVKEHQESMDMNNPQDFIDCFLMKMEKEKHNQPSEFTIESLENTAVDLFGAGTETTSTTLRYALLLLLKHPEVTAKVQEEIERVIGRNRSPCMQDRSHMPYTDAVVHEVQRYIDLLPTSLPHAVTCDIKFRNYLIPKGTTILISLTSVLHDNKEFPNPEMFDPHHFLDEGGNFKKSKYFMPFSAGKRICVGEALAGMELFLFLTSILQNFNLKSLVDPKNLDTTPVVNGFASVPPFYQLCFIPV
CYP2C19 act: activators of human cytochrome P450 2C19. P33261. recombinant CYP2C19, luciferin-H EGE luminescence; hits give high values; 0 = fully inhibited enzyme, 1 = untreated enzyme. activation factor at 5 µM. 96,000 tested, under 10 active. AID 1025;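 active means activation factor of at least 2 at 5 µM in the primary screen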;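 further: 0 = wells with 2.5 mM tranylcypromine and 1 = vehicle-only wells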
Cav32 inh: inhibitors of human Cav3.2 T-type calcium channel; actives 4% (n = 100,000); O95180; B-score at 10 µM; Cav3.2-expressing cells, Fluo-4 calcium fluorescence FDSS; hits give low values;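 active means single-dose well whose peak fluorescence ratio is a statistical outlier from its plate by either plate-standardised score or position-corrected B-score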
CYP2C19 inh: blocks human cytochrome P450 2C19 | AID 778 | actives 21% (n = 96,000) | inhibition, % at 5 µM | CYP2C19 Supersomes, luciferin-H EGE luminescence, 30 min | P33261;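 active means CYP2C19 inhibition above a set limit at 5 µM in the primary screen, cut at about 50% in these data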;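 further: plate controls were negative control wells for no effect and 2.5 mM tranylcypromine positive control for full effect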
CYP2C9 inh: human CYP2C9 inhibition. P11712. CYP2C9 Supersomes, luciferin-H conversion, luminescence. inhibition, % at 5 µM. actives 20% (n = 96,000). AID 777;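 active means blocking of liver enzyme CYP2C9 beyond about 50% at 5 µM, limit read from the data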
* marks the source's active call; other numbers are inactive results; · = not tested or not shown; [ ] = remark or other dose. Sampled rows, rich in hits. Any-hit rate of the full collection: about 27%.

SMILES	HIV Rev-RRE inh	CYP2C9 act	CYP2C19 act	Cav32 inh	CYP2C19 inh	CYP2C9 inh
CC1CC(C(F)(F)C(F)(F)F)n2nc(C(=O)O)cc2N1 (stereo not given)	·	1.1	1.1	·	-9	-10
CC(C)(C)SCCNC(=O)c1ccccc1	1	0.8	0.4	·	62*	22
CCOC(=O)c1nnn(CC(=O)Nc2cccc(Cl)c2C)c1C(=O)OCC	9	0.3	0.1	-0.044	94*	67*
COC(C[C@H](O)[C@H](C)[C@H](O)COCc1ccccc1)OC	·	·	·	0.75	·	·
O=C(NC1CC1)C1=C[C@H](c2c[nH]c3ccccc23)C[C@H](OCCCCO)O1	·	·	·	0.29	·	·
O=C(Cn1c(=O)oc2ccccc21)NC(=O)NCc1ccco1	2	0.7	0.3	0.3	65*	29
Cn1c(NCCCO)nc2c(c1=O)C1(CCCCC1)Cc1ccccc1-2	7	0.2	0.2	-1.9	78*	83*
Cc1cc(C)n(-c2nc3ccccc3nc2N2CCN(S(=O)(=O)c3ccc4ccccc4c3)CC2)n1	4	0.5	0.7	-3.5	33	50
O=c1c2ccccc2nc(SCc2cn3ccsc3n2)n1-c1ccc(F)cc1	7	0	0.2	-2.6	84*	97*
CCc1ccc(C2C(C#N)=C(N)SC(N)=C2C#N)cc1	41*	0.6	0.7	-1.7	31	44
CC1SC(=NC(=O)C(C)N2C(=O)c3ccccc3C2=O)NC1=O (stereo not given)	5	·	·	1.4	·	·
Cc1ccccc1C(O)c1ccncc1 (stereo not given)	4	0.3	0.3	1	68*	74*
C=CCSC1=N/C(=C\c2ccc(C)o2)C(=O)S1	10	0.5	0.2	-0.44	82*	50
COc1ccc(N2C(=O)CSC23C(=O)N2c4c(cccc43)C(C)=CC2(C)C)cc1 (stereo not given)	10	0.2	0	-2	98*	80*
O=C1Nc2ccc([N+](=O)[O-])cc2C1(O)N1CCCCC1 (stereo not given)	3	0.8	0.8	0.53	18	24
CC1(C)CC(=O)c2cc(OCC(=O)NCCN3CCOCC3)ccc2O1	8	0.9	0.9	0.47	13	7
OCCCc1nc2n(n1)C(c1ccccc1)C=C(c1ccccc1)N2 (stereo not given)	30	1	1	-0.74	-1	-2
O=C(O)Cn1c(-c2ccccc2)nc2ccccc21	4	1.1	1	-1.2	-4	-12
COc1ccc(C)cc1-n1nnnc1SCC1CCCCO1 (stereo not given)	7	0.3	0	-0.48	100*	73*
O=C(C/C=N/OCc1ccc(F)cc1Cl)c1cnc(-c2ccccc2)s1	5	0.5	0.5	-0.035	53*	45
O=C(Oc1ccc(Cl)cc1N1C(=O)CCC1=O)c1ccco1	7	0.9	0.9	0.61	11	6
CCOC(=O)C1CCN(Cc2ccc(OC)cc2OC)CC1	·	0.8	0.9	0.73	13	17
CCCCC(=O)Nc1sc2c(c1C(N)=O)CCC2	3	0.2	0.5	0.91	47	77*
Cc1ccc(CSCCNC(=O)CSCc2ccc([N+](=O)[O-])cc2)cc1	10	0.3	0.4	-4.3*	58*	75*
COc1cccc(CNC(=O)C2CCC(CNS(=O)(=O)c3cccc4nsnc34)CC2)c1 (stereo not given)	5	0.7	0.8	0.46	16	28
SMILES	HIV Rev-RRE inh	CYP2C9 act	CYP2C19 act	Cav32 inh	CYP2C19 inh	CYP2C9 inh
Nn1c(SCC(=O)N2CCN(S(=O)(=O)c3ccc(Cl)cc3)CC2)nnc1-c1cccs1	2	0.5	0.6	0.35	36	50*
C/C(CC(=O)Nc1ccc(Cl)c(Cl)c1)=N\NC(N)=S	-6	0.7	0.3	-1.1	72*	29
CCOC(=O)c1sc(NC(=O)CSc2nnc(Cc3ccccc3)o2)c(C#N)c1C	4	0.1	0.7	·	28	90*
Cc1ccc(-c2nnn(CC(=O)N(CC3CCCO3)C(C(=O)NC(C)(C)C)c3ccc(F)cc3)n2)o1 (stereo not given)	-3	·	·	-0.47	·	·
Brc1ccccc1OCCCCCN1CCCC1	2	1	0.9	-0.65	10	-1
COc1cccc(/C=C2\C(=O)C(=O)c3ccccc32)c1	5	0.9	0.9	1	8	13
CCc1cccc(CC)c1NC(=O)c1cccc(NC(=O)c2ccccc2)c1	9	0.3	0.9	-0.91	10	74*
CNC(=O)c1cc2cc(OC)ccc2n1CCN(Cc1ccccc1)Cc1ccccc1	15	0.3	0.1	0.15	92*	67*
CCn1c(SCC(=O)c2[nH]c(C)c(C(C)=O)c2C)nnc1-c1ccccc1	-1	0.7	0.2	1.6	77*	27
COc1ccc(C2C(C(C)=O)=C(C)N=c3s/c(=C\c4ccc5c(c4)OCO5)c(=O)n32)c(OC)c1 (stereo not given)	5	·	·	-1.5	·	·
Cc1[nH]nc(-c2ccc(O)c(C)c2O)c1-c1cnn(-c2ccccc2)c1	0	0	0	-0.91	99*	99*
Nn1c(SCC(=O)Nc2ccc3c(c2)OCO3)nnc1-c1ccncc1	6	0.8	1	·	-2	22
Sc1oc(-c2ccccc2)cc1C=Nc1ccccc1	18	0.7	1	-2.1	2	29
O=C(CCn1ccc2ccccc21)NC1CCCc2ccccc21 (stereo not given)	8	0.4	0.1	·	93*	60*
COCCn1c(-c2ccc(OC)cc2)cnc1SCC(=O)Nc1cccc2ccccc12	2	0.3	0.3	-8.1*	67*	72*
O=C(NCCC1=CCCCC1)C1CCCN(S(=O)(=O)c2ccc(F)cc2)C1 (stereo not given)	4	0.9	0.9	0.094	12	10
CCCN(CCC)C(=O)Cn1c(=O)n(CCC(=O)NCCc2ccccc2)c(=O)c2ccccc21	-1	0.3	0.8	1.9	17	72*
CC1CCCN(C(=O)CSc2nc3ccccc3o2)C1 (stereo not given)	-1	1	0.7	·	27	3
CCOC(=O)N1CCC(NC(=O)c2cc3cc4cc(OC)ccc4nc3o2)CC1	8	0.6	0.7	1.4	26	37
O=C(CSc1nc2ccccc2c(=O)[nH]1)N1CCN(S(=O)(=O)c2ccccc2)CC1	2	0.8	0.8	-0.59	16	22
FC(F)(F)c1ccc(-n2ccnc2)nc1	7	0.6	0.5	0.42	52*	38
O=c1cc(O)c2c(=O)n(-c3ccccc3)c3ccccc3c2o1	45*	0.9	0.6	2.3	38	8
Cc1ccc2c(c1)CN1CN2Cc2cc(C)ccc21	·	0.6	0.5	-0.51	54*	42
O=S(=O)(NCC(c1cccnc1)N1CCOCC1)c1cccs1 (stereo not given)	3	·	·	-0.039	·	·
O=C(C1CC1)N1CCc2cc(Br)cc(S(=O)(=O)NCc3ccc4c(c3)OCO4)c21	·	0.9	0.3	·	67*	14
